How the values were obtained:
Hepatocyte [1] = test: Detection of compound level in mouse hepatocytes treated with 25 uM of BMS-562086 after 3 hrs by HPLC analysis; format: ADME, cell-based
Method in brief: (§1)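 Mouse, rat, dog, monkey and human hepatocytes (trypan blue viability checked) at 1.0×10^6 cells/ml in Krebs-Henseleit buffer were incubated with 25 µM compound, in duplicate. Conditions were 37°C, 95/5 O2/CO2, orbital shaking, 3 h. 7-Ethoxycoumarin and 7-hydroxycoumarin (100 µM) served as positive controls, with a cell-free negative control. Reactions were quenched with ice-cold acetonitrile, then sonicated and centrifuged; supernatants were analysed by LC/MS/MS.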

Hepatocyte [2] = test: Detection of compound level in rat hepatocytes treated with 25 uM of BMS-562086 after 3 hrs by HPLC analysis; format: ADME, cell-based; method in brief: as §1
[3] = Detection of compound level in beagle dog hepatocytes treated with 25 uM of BMS-562086 after 3 hrs by HPLC analysis; format: ADME, cell-based, Canis lupus familiaris, Hepatocyte; method in brief: as §1
[4] = Detection of compound level in cynomolgus monkey cryopreserved hepatocytes treated with 25 uM of BMS-562086 after 3 hrs by HPLC analysis; format: ADME, cell-based, Macaca fascicularis, Hepatocyte; method in brief: as §1
Hepatocyte [5] = test: Detection of compound level in human cryopreserved hepatocytes treated with 25 uM of BMS-562086 after 3 hrs by HPLC analysis; format: ADME, cell-based; method in brief: as §1
[6] = Apparent permeability from apical to basolateral side in human Caco2 cells; format: ADME, cell-based; details: Caco-2
Method in brief: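 Caco-2 cells (passage 50-60) were seeded at 60,000 cells/cm2 on polycarbonate Transwells and cultured 21-25 days. Transport buffer was HBSS with 2% DMA, pH 7.4. Compound was applied apically at 25 µM at 37°C. Only monolayers with TEER 400-500 Ω cm2 at start and end were used, with mannitol as an integrity probe. Papp = (dQ/dt)/(A×C0).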

Row | Drug metabolism (Hepatocyte [1]) | Drug metabolism (Hepatocyte [2]) | Drug metabolism [3] | Drug metabolism [4] | Drug metabolism (Hepatocyte [5]) | Papp A→B [6] | Compound
1 | metabolite_detected | metabolite_detected | metabolite_detected | metabolite_detected | metabolite_detected | – | O=c1ccc2ccc(O)cc2o1 [UMBELLIFERONE]
2 | metabolite_detected | metabolite_detected | metabolite_detected | metabolite_detected | metabolite_detected | – | CCOc1ccc2ccc(=O)oc2c1
3 | – | – | – | – | – | 2.1 nm/s | OC[C@@H](O)[C@@H](O)[C@H](O)[C@H](O)CO [MANNITOL]

From ChEMBL document CHEMBL3526146, “In vitro and in vivo metabolism and pharmacokinetics of BMS-562086, a potent and orally bioavailable corticotropin-releasing factor-1 receptor antagonist” (Drug Metab Dispos, 2012)
